Paper PMC4324687 (Pharmacology Research & Perspectives, 2015)
Several values for one entry are separate records, joined by “and”; a condition that tells them apart may be missing. Identical values can stand only once. Like-named read-outs stand apart in the source and are kept apart here.

Assays:
[1] = assay type: in vivo, human
[2] = tested on: patients with metastatic melanoma; experiment: Safety assessments in patients with metastatic melanoma; assay type: in vivo, human
Procedure, shortened: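 Seven patients received a single oral 960-mg dose of 14C-labelled test compound on day 15 after ≥8 h fasting. Monitoring ran through the study and a 28-day follow-up and covered adverse events, routine laboratory values, physical examination, vital signs, electrocardiography, dermatology, and head/neck and chest CT. SCC cases were followed until death, consent withdrawal or loss to follow-up. Severity was graded by NCI CTCAE v4.0 and summarised.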

[3] = dog plasma after oral administration; ref F. Hoffmann-La Roche, data on file; cited from earlier work
[4] = tested on: CYP3A4; conditions: human liver microsomes; ref F. Hoffmann-La Roche, data on file; cited from earlier work
[5] = Pharmacokinetics of 14C-vemurafenib-related material; assay type: in vivo, human; conditions: for Cmax, mean ± SD [CV%]: single oral 960-mg dose
[6] = Metabolic profiling of pooled plasma; assay type: in vivo, human; conditions: for proportion of total chromatographic radioactivity in plasma, overall: over the 48-h interval postdose
[7] = Metabolic profiling of pooled feces; assay type: in vivo, human
[8] = cited from earlier work
[9] = ref F. Hoffmann-La Roche, data on file, cited from earlier work
[10] = Metabolic profiling of pooled urine; assay type: in vivo, human; conditions: single pool 0–96 h
[11] = cited from earlier work; remark: listed apart in the source
[12] = within 18 days after dosing, listed as 14C-vemurafenib
[13] = laboratory evaluation, of seven patients
[14] = plasma, N=5, listed as 14C-vemurafenib

Structure (SMILES): CCCS(=O)(=O)Nc1ccc(F)c(C(=O)c2c[nH]c3ncc(-c4ccc(Cl)cc4)cc23)c1F [vemurafenib]
- time within which the majority of fecal radioactivity was eliminated ([1]; cumulative excretion in feces): ≤ 264 h
- time within which the majority of urinary radioactivity was eliminated ([1]; cumulative excretion in urine): ≤ 192 h
- radioactivity recovered in feces, mean ± SD ([1]; within 18 days after dosing): Approximately 94%
- radioactivity recovered in feces, range ([1]; within 18 days after dosing): 89.4–97.6%
- radioactivity recovered in urine, mean ([1]; within 18 days after dosing): ≤ 1%
- radioactivity recovered in urine, range ([1]; within 18 days after dosing): 0.56–1.63%
- radioactivity recovered in feces, mean ± SD [1, 12]: 94.1% and 94.1 ± 2.7%
- radioactivity recovered in urine, mean [1, 12]: < 1%
- 14C-vemurafenib-related material recovered from urine and feces, range ([1]; within 18 days after dosing, seven patients): 91.0–98.3%
- severity of most adverse events ([2]; NCI CTCAE grade 1 or 2): mild or moderate
- serious adverse events (all grade 3), number of events ([2]; cuSCC, cuSCC and keratoacanthoma, considered related): Three
- elevated low-density lipoprotein cholesterol level [2, 13]: three
- grade 3 lymphopenia [2, 13]: four
- low white blood cell count [2, 13]: three
- changes in electrocardiography or vital signs ([2]; seven patients): No clinically significant changes
- patients with at least one adverse event related to vemurafenib ([2]; seven patients): All patients
- treatment discontinuation because of an adverse event ([2]; seven patients): No patient discontinued treatment
- tolerability ([2]; seven patients, 960 mg twice daily): well-tolerated
- component status of unchanged parent drug in plasma [3]: major component
- primary enzyme responsible for metabolism and formation of hydroxylated metabolites [4]: CYP3A4 was the primary enzyme
- Blood/plasma AUC ratio, mean ± SD [CV%] ([5]; N=5): 0.72 ± 0.050 [6.83]
- 14C-vemurafenib-related material that might be bound to the cellular compartment in whole blood ([5]; assuming 40–50% of whole blood is cells): 10–20%
- Tmax, median (minimum–maximum) ([5]; blood, N=5): 4.1 (4–12) ^1 h
- t½ (elimination half-life), mean ± SD [CV%] ([5]; blood, N=5): 84.4 ± 24.6 [29.1] h
- Cmax, mean ± SD [CV%] ([5]; blood, N=5): 5.25 ± 1.71 [32.5] μg eq/mL
- Blood/plasma AUC ratio, range ([5]; human, blood and plasma, oral, 960 mg): 0.69–0.81
- plasma elimination half-life of 14C-vemurafenib-related material, range ([5]; plasma): 51 to 86 h
- Tmax, median (minimum–maximum) ([5]; plasma, N=5): 4.1 (4–12) ^1 h
- t½ (elimination half-life) of 14C-vemurafenib-related material, mean ± SD [CV%] ([5]; plasma, N=5): 71 h
- t½ (elimination half-life) of 14C-vemurafenib-related material, mean ± SD [CV%] [5, 14]: 71.1 ± 15.4 [21.6] h
- Cmax, mean ± SD [CV%] [5, 14]: 7.83 ± 2.28 [29.1] μg eq/mL
- proportion of radioactivity in pooled plasma, mean ± SD ([6]; 4–6 h pool): 99.5 ± 1.4%
- proportion of radioactivity in pooled plasma, mean ± SD ([6]; 12–24 h pool): 95.9 ± 5.5%
- proportion of radioactivity in pooled plasma, mean ± SD ([6]; 36–48 h pool): 96.0 ± 3.8%
- proportion of total chromatographic radioactivity in plasma, overall ([6]; listed as parent compound): 95%
- proportion of total chromatographic radioactivity in plasma, overall ([6]; listed as parent molecule): > 95%
- proportion of radioactivity in feces, mean ([7]; 48–96 h pool): 55.5 ± 20.1%
- % of the total input dose found in pooled feces ([7]; first 48 h): 38%
- proportion of all recovered radioactivity in feces, mean ± SD ([7]; first 48 h pool): 94.2 ± 5.8%
- % of the total radioactive dose found in pooled feces ([7]; within the first 96 h): ~55%
- median elimination half-life (population PK modeling) ([8]; continual multiple-dose vemurafenib, ref Genentech, Inc. [2014]): 57 h
- elimination half-life after a single dose ([8]; single dose, ref Ribas et al. [2014]): ~25 h
- component status of unchanged parent drug in plasma ([9]; rat plasma after oral administration): major component
- route of recovery of vemurafenib-derived radioactivity (parent plus metabolites) ([9]; rats): primarily recovered in feces
- % of total administered (input radioactive) dose in urine [10]: ~1%
- maximum tolerated dose and recommended dose for further clinical evaluation ([11]; phase 1 data, ref Flaherty et al. [2010]): 960 mg twice daily
- pharmacokinetics with hand-filled capsules versus tablets ([11]; phase 1 trial PLX06-02, ref phase 1 trial PLX06-02): No differences
